{"source": "ChEMBL document CHEMBL1145524", "about": "“Structure-based activity prediction for an enzyme of unknown function” (Nature, 2007)", "molecules": {"B1": {"name": "5-methylthioadenosine/S-adenosylhomocysteine deaminase (Thermotoga maritima (strain ATCC 43589 / MSB8 / DSM 3109 / JCM 10099)), Q9X034 (protein)", "chain": "MIIGNCLILKDFSSEPFWGAVEIENGTIKRVLQGEVKVDLDLSGKLVMPALFNTHTHAPMTLLRGVAEDLSFEEWLFSKVLPIEDRLTEKMAYYGTILAQMEMARHGIAGFVDMYFHEEWIAKAVRDFGMRALLTRGLVDSNGDDGGRLEENLKLYNEWNGFEGRIFVGFGPHSPYLCSEEYLKRVFDTAKSLNAPVTIHLYETSKEEYDLEDILNIGLKEVKTIAAHCVHLPERYFGVLKDIPFFVSHNPASNLKLGNGIAPVQRMIEHGMKVTLGTDGAASNNSLNLFFEMRLASLLQKAQNPRNLDVNTCLKMVTYDGAQAMGFKSGKIEEGWNADLVVIDLDLPEMFPVQNIKNHLVHAFSGEVFATMVAGKWIYFDGEYPTIDSEEVKRELARIEKELYSS"}, "B2": {"name": "Adenosylhomocysteinase (Thermotoga maritima (strain ATCC 43589 / MSB8 / DSM 3109 / JCM 10099)), O51933 (protein)", "chain": "MNTGEMKINWVSRYMPLLNKIAEEYSREKPLSGFTVGMSIHLEAKTAYLAITLSKLGAKVVITGSNPLSTQDDVAEALRSKGITVYARRTHDESIYRENLMKVLDERPDFIIDDGGDLTVISHTEREEVLENLKGVSEETTTGVRRLKALEETGKLRVPVIAVNDSKMKYLFDNRYGTGQSTWDAIMRNTNLLVAGKNVVVAGYGWCGRGIALRAAGLGARVIVTEVDPVKAVEAIMDGFTVMPMKEAVKIADFVITASGNTDVLSKEDILSLKDGAVLANAGHFNVEIPVRVLEEIAVEKFEARPNVTGYTLENGKTVFLLAEGRLVNLAAGDGHPVEIMDLSFALQIFAVLYLLENHRKMSPKVYMLPDEIDERVARMKLDSLGVKIDELTEKQRRYLRSWQ"}}, "key": {"[1]": {"biological_target": "T1, Adenosylhomocysteinase (Thermotoga maritima (strain ATCC 43589 / MSB8 / DSM 3109 / JCM 10099)) (UniProt O51933)", "T1 sequence (whole entry)": "B2 chain", "experiment": "(§1) Activity of Thermotoga maritima S-adenosyl-L-homocysteine hydrolase Tm0172 assessed as homocysteine hydrolysis", "in_short": "(§2)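 Tm0172 expressed in E. coli (arabinose induction), heat-treated 65 °C and purified on chelating Sepharose as His-tagged protein. Assay: 100 mM HEPES pH 8.0, 1.0 mM DTNB, 1.0 mM EDTA, 13 μM Tm0172, substrate up to 10 mM, 30 °C. kcat and kcat/Km obtained by fitting initial velocities to the Michaelis–Menten equation.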"}, "[2]": {"substrate": "Nc1ncnc2c1ncn2[C@@H]1O[C@H](CO)[C@@H](O)[C@H]1O", "experiment": "(§3) Ratio of Kcat to Km for Thermotoga maritima S-adenosyl-homocysteine deaminase Tm0936 assessed as ammonia production", "in_short": "(§4)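 Recombinant Tm0936 was expressed in E. coli, heat-treated at 65 °C, then purified by anion exchange and gel filtration (Zn-containing). Ammonia release was coupled to glutamate dehydrogenase, with NADH loss read at 340 nm. Assay: 100 mM HEPES pH 8.0, 7.4 mM α-ketoglutarate, 0.4 mM NADH, 6 units GDH, 30 °C. kcat and kcat/Km came from fitting initial velocities versus substrate concentration.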"}, "[3]": {"substrate": "CSC[C@H]1O[C@@H](n2cnc3c(N)ncnc32)[C@H](O)[C@@H]1O", "experiment": "as §3", "in_short": "as §4"}, "[4]": {"substrate": "Nc1ncnc2c1ncn2[C@@H]1O[C@H](CSCC[C@H](N)C(=O)O)[C@@H](O)[C@H]1O", "experiment": "as §3", "in_short": "as §4"}, "[5]": {"substrate": "C[S+](CC[C@H](N)C(=O)[O-])C[C@H]1O[C@@H](n2cnc3c(N)ncnc32)[C@H](O)[C@@H]1O", "experiment": "(§5) Activity of Thermotoga maritima S-adenosyl-homocysteine deaminase Tm0936 assessed as ammonia production", "in_short": "as §4"}, "[6]": {"substrate": "Nc1ncnc2c1ncn2[C@@H]1O[C@H](CO)[C@@H](O)[C@H]1O", "experiment": "as §5", "in_short": "as §4"}, "[7]": {"substrate": "CSC[C@H]1O[C@@H](n2cnc3c(N)ncnc32)[C@H](O)[C@@H]1O", "experiment": "as §5", "in_short": "as §4"}, "[8]": {"substrate": "Nc1ncnc2c1ncn2[C@@H]1O[C@H](COP(=O)(O)O)[C@@H](O)[C@H]1O", "experiment": "as §5", "in_short": "as §4"}, "[9]": {"substrate": "Nc1ncnc2c1ncn2[C@@H]1O[C@H](CSCC[C@H](N)C(=O)O)[C@@H](O)[C@H]1O", "experiment": "as §5", "in_short": "as §4"}, "[10]": {"substrate": "Nc1ncnc2c1ncn2[C@@H]1O[C@H](CSCC[C@H](N)C(=O)O)[C@@H](O)[C@H]1O", "experiment": "as §1", "in_short": "as §2"}, "[11]": {"substrate": "Nc1ncnc2c1ncn2[C@@H]1O[C@H](CSCC[C@H](N)C(=O)O)[C@@H](O)[C@H]1O", "experiment": "Ratio of Kcat to Km for Thermotoga maritima S-adenosyl-L-homocysteine hydrolase Tm0172 assessed as homocysteine hydrolysis", "in_short": "as §2"}}, "data": [{"molecule": "Nc1ncnc2c1ncn2[C@@H]1O[C@H](CSCC[C@H](N)C(=O)O)[C@@H](O)[C@H]1O", "values": [{"measurement": "kcat", "setting": "[1]", "result": 0.004, "unit": "s⁻¹"}]}, {"molecule": "B1", "values": [{"measurement": "kcat/Km", "setting": "[2]", "result": "9.2 10^3/M/s"}, {"measurement": "kcat/Km", "setting": "[3]", "result": "1.5 10^5/M/s"}, {"measurement": "kcat/Km", "setting": "[4]", "result": "5.8 10^4/M/s"}, {"measurement": "kcat", "setting": "[5]", "result": "1 10^-3/s"}, {"measurement": "Km", "setting": "[6]", "result": 250, "unit": "µM"}, {"measurement": "kcat", "setting": "[6]", "result": 2.3, "unit": "s⁻¹"}, {"measurement": "Km", "setting": "[7]", "result": 44, "unit": "µM"}, {"measurement": "kcat", "setting": "[7]", "result": 7.2, "unit": "s⁻¹"}, {"measurement": "kcat", "setting": "[8]", "result": "1 10^-3/s"}, {"measurement": "Km", "setting": "[9]", "result": 210, "unit": "µM"}, {"measurement": "kcat", "setting": "[9]", "result": 12.2, "unit": "s⁻¹"}]}, {"molecule": "B2", "values": [{"measurement": "Km", "setting": "[10]", "result": 21, "unit": "µM"}, {"measurement": "kcat/Km", "setting": "[11]", "result": "1.1 10^2/M/s"}]}]}
